Results on 13 compounds are retold here after PubChem BioAssay.

Calls of active or inactive are those of the source.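 The calls were made as follows, unless noted: active = fluorescence slope after compound addition differing from the mean of all screened samples at 99.7% confidence, in either direction; inactive = the rest.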

Usually inhibition stands for the change of the read-out against control, counted positive when it falls.

A short description of experiment [1]: inhibitors of TNFa-induced NFkB p65 translocation, primary screen, imaging, HUVEC, MLSMR starter and 10KST1 sets (AID 438;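 active = inhibition above 20% together with a positive visual image hit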;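 also: compound added about 3h40 before a 20 min TNFalpha stimulation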;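 as to inhibition: signal is the nuclear over cytoplasmic p65 intensity ratio per well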). Particulars: HUVEC TNFa-induced p65 nuclear translocation; cell count: measured here: nuclei count (cytotoxicity indicator), at 2.08 µM; inhibition: at 2 µM, stronger effect = higher value, 0% TNFa-plus-vehicle, 100% no-TNFa wells.
Experiment [2] can be described thus: endothelial E-selectin expression blockers – imaging, HUVEC, immunofluorescence, MLSMR starter and 10KST1 sets, primary screen (AID 487;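 active = visually confirmed hit in the image check and inhibition above 20%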;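 as to inhibition: signal is fraction of cell area covered by stained E-selectin grains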;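 as to nuclei count: 100% = median nuclei count of all wells on the same plate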). The note with it: HUVEC TNFalpha-induced E-selectin immunofluorescence imaging, at 2 µM; inhibition: stronger effect = higher value; nuclei count: measured here: cell number, toxicity.
The nature of experiment [3]: Primary imaging screen for DUSP6 inhibitors that restore phospho-Erk in transfected HeLa cells, chemical complementation (AID 609;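 active = compounds giving at least 50% inhibition in the cell-based MKP-3 phosphatase rescue imaging test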;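 as to inhibition: phospho-Erk level distribution per well compared with pooled transfected vehicle control wells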). The note with it: HeLa MKP-3 transfected, phospho-Erk imaging KS statistic, at 10 µM, cells stimulated with TPA for 15 min.
Experiment [4] has as its target Dual specificity protein phosphatase 6 (Homo sapiens) (UniProt Q16828). The description is as above. The note with it: HeLa MKP-3 transfected, phospho-Erk imaging KS statistic; at 10 µM; stronger effect = higher value; cells stimulated with TPA for 15 min.
Experiment [5] concerns the target Voltage-gated potassium channel subunit beta-2 (Rattus norvegicus) (UniProt P62483). The experiment in a line: inhibitors of rat Kvbeta2 reductase activity – biochemical, NADPH fluorescence, primary screen (AID 622;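 active = fluorescence slope higher than the sample average by over 3 SD, cut at about -0.22 in these data, passing the limit was not always enough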;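 also: slope of raw intensity against log time taken from 70 to 1610 s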). The note with it: recombinant KvBeta, 4-cyanobenzaldehyde reduction, at 10 µM, stronger effect = higher value.
Experiment [6] has the same target. Kind of experiment: enhancers of rat Kvbeta2 NADPH turnover – biochemical, NADPH fluorescence, primary screen (AID 623;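 active = NADPH fluorescence slope more negative than the mean of all samples by about 3 SD, 99.7% confidence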;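 also: fluorescence intensity change per second fitted from 20 to 320 s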). The note with it: Recombinant KvBeta, NADPH fluorescence decrease slope, 10 min; at 10 µM; stronger effect = lower value.
For experiment [7], the target named is Alpha-2C adrenergic receptor (Homo sapiens) (UniProt P18825). Kind of experiment: compounds altering alpha2C-coupled GIRK flux – cell-based, HEK293 alpha2C/GIRK1/2, thallium flux, primary screen (AID 624).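 Also: slope of fluorescence ratio to pre-addition baseline per second over 15 to 24 s.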 The note with it: thallium flux BTC fluorescence, at 10 µM, actives lie on both sides.
Chain of Alpha-2C adrenergic receptor (Homo sapiens) (P18825 whole entry, looked up): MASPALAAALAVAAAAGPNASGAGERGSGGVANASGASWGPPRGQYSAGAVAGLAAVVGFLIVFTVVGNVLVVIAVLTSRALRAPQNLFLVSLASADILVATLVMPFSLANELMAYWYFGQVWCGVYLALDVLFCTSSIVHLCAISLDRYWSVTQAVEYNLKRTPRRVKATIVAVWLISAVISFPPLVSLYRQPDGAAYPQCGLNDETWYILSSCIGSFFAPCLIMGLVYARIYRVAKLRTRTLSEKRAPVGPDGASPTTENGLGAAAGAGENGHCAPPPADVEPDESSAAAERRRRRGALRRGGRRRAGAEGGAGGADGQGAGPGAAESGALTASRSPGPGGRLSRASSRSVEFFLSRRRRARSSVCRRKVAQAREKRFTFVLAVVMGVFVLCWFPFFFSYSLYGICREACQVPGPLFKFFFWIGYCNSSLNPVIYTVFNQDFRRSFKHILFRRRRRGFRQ
The nature of experiment [8]: inhibitors of larval lipid processing in zebrafish, primary screen, whole organism, PED6 fluorescence, gall bladder and intestine (AID 686;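 active = a full or partial loss of lipid-probe fluorescence in the fish gall bladder, intestine or both, judged by eye; inactive = no fluorescence loss, or compound toxic to the fish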;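 also: larvae 5 to 7 days old with five fish per well; signal comes from phospholipase A2 cleavage of quenched PED6 carried via bile; overnight exposure to compound and PED6 before scoring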). The note with it: Zebrafish larvae PED6 lipid processing, fluorescence scoring; screened at 20 µM (by protocol). The gist of the method:
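Doses: 20 µM single dose. Test system: live zebrafish larvae aged 5-7 days, whole organism. Quantity: five larvae per well. Measured by: By-eye fluorescence microscopy. Reagent: ingested quenched lipid PED6 at 100 nM. Read-out: visual per-well fluorescence inhibition score. Times: overnight exposure of larvae to compound plus PED6.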

The nature of experiment [9]: loss of swimming-algae plug formation – whole organism, Chlamydomonas reinhardtii, WT vs cilia-less mutant, absorbance, 96-well, primary screen (AID 463189;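 active = inhibition at or above 50% relative to wild type and mutant plate controls; inactive = inhibition below 50%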;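 also: 0% = wild type cc124 cells in DMSO and 100% = ciliumless bld1 mutant cells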). Particulars: Chlamydomonas reinhardtii gravitaxis, OD600 absorbance, 2 days; at 10 µM; stronger effect = higher value.
Where [10] appears, read: measured here: cell density z-score.
[11] abbreviates: measured here: nuclear c-Myc green intensity z-score.
Setting [12] is: measured here: nuclear pErk red intensity z-score, stronger effect = higher value.

Chain of Voltage-gated potassium channel subunit beta-2 (Rattus norvegicus) (P62483 whole entry, looked up): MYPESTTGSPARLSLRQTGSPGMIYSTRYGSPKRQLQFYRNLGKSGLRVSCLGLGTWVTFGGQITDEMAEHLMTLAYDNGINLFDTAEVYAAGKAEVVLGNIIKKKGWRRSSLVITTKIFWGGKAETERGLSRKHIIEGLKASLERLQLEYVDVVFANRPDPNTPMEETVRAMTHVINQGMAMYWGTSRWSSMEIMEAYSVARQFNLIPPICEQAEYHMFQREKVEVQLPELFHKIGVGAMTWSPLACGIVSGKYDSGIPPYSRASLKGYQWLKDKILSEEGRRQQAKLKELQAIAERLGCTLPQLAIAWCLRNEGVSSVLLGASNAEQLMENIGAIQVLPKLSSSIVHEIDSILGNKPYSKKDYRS
Chain of Dual specificity protein phosphatase 6 (Homo sapiens) (Q16828 whole entry, looked up): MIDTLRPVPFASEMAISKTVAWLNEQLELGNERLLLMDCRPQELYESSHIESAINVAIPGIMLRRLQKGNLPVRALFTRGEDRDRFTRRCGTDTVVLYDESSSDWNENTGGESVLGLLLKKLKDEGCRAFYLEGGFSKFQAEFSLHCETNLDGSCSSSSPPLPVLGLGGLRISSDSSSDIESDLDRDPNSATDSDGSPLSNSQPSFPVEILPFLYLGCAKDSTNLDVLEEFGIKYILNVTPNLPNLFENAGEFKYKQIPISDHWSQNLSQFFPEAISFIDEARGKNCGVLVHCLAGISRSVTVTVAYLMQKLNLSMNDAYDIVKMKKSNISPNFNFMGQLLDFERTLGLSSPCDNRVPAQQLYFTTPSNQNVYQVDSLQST

Take `CCc1ccc(NC(=O)CSC2=C(C#N)C(c3ccco3)C3=C(CCCC3=O)N2)cc1` (centres undefined): in experiment [1], the cell count worked out at 461. In addition, the inhibition in [1] was -1.3% (inactive); in experiment [2], -13.8% (inactive); in [4], 5.57% (inactive); in experiment [9], -1.64% (inactive). For the same compound, the nuclei count in [2] worked out at 117%. Also, the z-score is -0.838 in experiment [3] (setting [10]), 1.11 in [3] (setting [11]) and 0.462 in [3] (setting [12]). The fluorescence slope in experiment [5] was -0.501 (inactive). The NADPH fluorescence slope in experiment [6] was -8.3e-05 (inactive). Moreover, in experiment [7], the slope is 0.00507 (inactive). Further, the compound was called inactive in experiment [8].
In the case of `Cc1nc2sc3c(c2c(=O)o1)CC(C)(C)OC3`, the cell count in experiment [1] was found to be 555. Moreover, the inhibition in experiment [1] is -9.6% (inactive); in [2], 23.7% (inactive); in [4], 7.7% (inactive); in [9], -15.1% (inactive). The same compound registered a nuclei count in [2] of 115%. The z-score is 0.476 in experiment [3] (setting [10]), 1.45 in experiment [3] (setting [11]) and -1.12 in [3] (setting [12]). Further, in [5], the fluorescence slope is -0.461 (inactive). Further, the NADPH fluorescence slope in experiment [6] is -1.1e-05 (inactive). Besides, the slope in [7] was 0.0057 (inactive). Also, the call in experiment [8] was inactive.
Turning to `O=C1CC(c2ccco2)CC(O)=C1C=Nc1cc(Cl)ccc1O` (centres undefined), the cell count in [1] is 416. The inhibition in experiment [1] was -17% (inactive); in experiment [2] it was -77.9% (inactive); in experiment [4], 1.04% (inactive); in experiment [9], 17.7% (inactive). Besides, in [2], the nuclei count stood at 152%. Moreover, the results for the z-score in [3] (setting [10]), in [3] (setting [11]) and in experiment [3] (setting [12]) were -1.18, -0.564 and 1.32, respectively. Also, the fluorescence slope in [5] was -0.386 (inactive). Further, the NADPH fluorescence slope in experiment [6] was -5.2e-05 (inactive). Besides, the slope in experiment [7] was 0.00522 (inactive). Besides, the outcome in experiment [8] was inactive.
In the case of `CCN(CC)S(=O)(=O)c1ccc2c(c1)c(C(=O)O)cn2C`, the cell count in experiment [1] stood at 435. Further, the inhibition in experiment [1] was -15.2% (inactive); in [2] it was -25.4% (inactive); in [4], 24.4% (inactive); in experiment [9], 22.9% (inactive). The nuclei count in [2] was found to be 114%. The z-score in [3] (setting [10]) was 0.944; in [3] (setting [11]), -0.275; in [3] (setting [12]) it was -1.67. For the same compound, in [5], the fluorescence slope was -0.568 (inactive). Moreover, the NADPH fluorescence slope in experiment [6] was -6e-05 (inactive). Further, the slope in experiment [7] is 0.00489 (inactive). In addition, the outcome in experiment [8] was inactive.
`CC1(C)Cc2c(sc3[nH]c(=S)n(Cc4ccco4)c(=O)c23)CO1`: in [1], the cell count stood at 541. Moreover, the inhibition in [1] was -15.5% (inactive); in experiment [2], -74.4% (inactive); in experiment [4], -2.69% (inactive); in experiment [9] it was -12.6% (inactive). The nuclei count in experiment [2] worked out at 117%. In addition, the z-score in [3] (setting [10]) was -0.898; in experiment [3] (setting [11]) it was -0.375; in experiment [3] (setting [12]) it was -0.762. The fluorescence slope in experiment [5] was -0.361 (inactive). Moreover, the NADPH fluorescence slope in experiment [6] is 2.2e-05 (inactive). For the same compound, in experiment [7], the slope is 0.0124 (active). Also, the outcome in [8] was inactive.
Turning to `CCSc1nnc(N(CCC(=O)O)CCC(=O)O)s1`, the cell count in experiment [1] was determined as 371. Moreover, the inhibition in [1] was -10.5% (inactive); in experiment [2], -116% (inactive); in experiment [4] it was 7.48% (inactive); in [9], -5.02% (inactive). The compound further yielded a nuclei count in [2] of 155%. Also, the z-score in [3] (setting [10]) was 0.0345; in experiment [3] (setting [11]), 0.0362; in experiment [3] (setting [12]), -1.04. Further, the fluorescence slope in [5] is -0.422 (inactive). In experiment [6], the NADPH fluorescence slope was -2.2e-05 (inactive). Besides, the slope in experiment [7] was 0.00562 (inactive). Besides, the call in [8] was inactive.
Regarding `O=C(O)C1CSC(CCc2ccccc2)N1` (centres undefined), the cell count in experiment [1] is 633. Further, the inhibition in experiment [1] was -7.7% (inactive); in [2], -34.8% (inactive); in experiment [4] it was 7.83% (inactive); in [9] it was 8.25% (inactive). For the same compound, the nuclei count in experiment [2] came to 140%. Also, the z-score in experiment [3] (setting [10]) was -0.486; in [3] (setting [11]), 0.112; in experiment [3] (setting [12]) it was 1.29. Besides, in experiment [5], the fluorescence slope was -0.459 (inactive). Besides, the NADPH fluorescence slope in experiment [6] was -0.000276 (inactive). Further, in experiment [7], the slope is 0.00538 (inactive). Moreover, the result in experiment [8] was inactive.
In the case of `COc1ccc(Cn2c(=O)c3c(nc(NCCO)n3C)n(C)c2=O)cc1`, the cell count in [1] is 336. Besides, the inhibition in [1] is -3.5% (inactive); in experiment [2], -129% (inactive); in experiment [4], -0.624% (inactive); in experiment [9], -14.7% (inactive). For the same compound, the nuclei count in experiment [2] worked out at 131%. Also, the z-score in experiment [3] (setting [10]) was -0.216; in [3] (setting [11]), 1.13; in [3] (setting [12]), 0.242. The fluorescence slope in [5] is -0.369 (inactive). The NADPH fluorescence slope in experiment [6] is 3.5e-05 (inactive). The slope in [7] was 0.00827 (inactive). In addition, in experiment [8], the compound was classed as inactive.
On to `CC(=O)Nn1cnc2c(c1=O)C1(CCCC1)Cc1ccccc1-2`, for which, in experiment [1], the cell count is 520. The inhibition in experiment [1] is -1.9% (inactive); in [2], 29.6% (inactive); in experiment [4], -2.69% (inactive); in experiment [9] it was 43% (inactive). Further, in [2], the nuclei count stood at 113%. The z-score is -0.985 in [3] (setting [10]), 1.83 in experiment [3] (setting [11]) and 1.16 in [3] (setting [12]). Further, in experiment [5], the fluorescence slope was -0.382 (inactive). In [6], the NADPH fluorescence slope was -2e-06 (inactive). In addition, in experiment [7], the slope is 0.0042 (inactive). The result in [8] was inactive.
Regarding `Nc1nnc(Cc2ccc(Cl)c(Cl)c2)s1`, the cell count in experiment [1] was 621. In addition, the inhibition in [1] is 2.9% (inactive); in experiment [2], 33.3% (inactive); in experiment [4], -7.86% (inactive); in [9], 2.91% (inactive). This compound also registered a nuclei count in experiment [2] of 174%. Besides, the z-score in experiment [3] (setting [10]) was 0.377; in [3] (setting [11]), 1.31; in experiment [3] (setting [12]), -0.983. In experiment [5], the fluorescence slope was -0.369 (inactive). Also, in experiment [6], the NADPH fluorescence slope is -3.6e-05 (inactive). Moreover, in experiment [7], the slope is 0.00535 (inactive). In addition, the compound was classed as inactive in [8].
For `COc1ccc2[nH]c(C)c(C(=O)CN3CCc4cc(OC)c(OC)cc4C3)c2c1`, the cell count in experiment [1] amounted to 520. For the same compound, the inhibition was 3.2% (inactive) in experiment [1], 7.5% (inactive) in experiment [2], -8.76% (inactive) in experiment [4] and 22.2% (inactive) in [9]. The compound also gave a nuclei count in experiment [2] of 117%. The z-score in experiment [3] (setting [10]) is -1.28; in experiment [3] (setting [11]) it was 1.53; in experiment [3] (setting [12]), -1.2. In addition, the fluorescence slope in experiment [5] was -0.205 (inactive). For the same compound, the NADPH fluorescence slope in [6] is -2e-05 (inactive). For the same compound, the slope in experiment [7] is 0.00464 (inactive). The compound was classed as inactive in experiment [8].
`OCCOCCNc1ncnc2c1cnn2-c1ccccc1`: the cell count in experiment [1] amounted to 472. Also, the inhibition in experiment [1] was -2% (inactive); in experiment [2], -38.9% (inactive); in experiment [4], 16.8% (inactive); in experiment [9], 0.488% (inactive). In experiment [2], the nuclei count worked out at 162%. For the same compound, the z-score in experiment [3] (setting [10]) was -0.85; in experiment [3] (setting [11]), 1.86; in experiment [3] (setting [12]) it was 0.161. Also, the fluorescence slope in experiment [5] is -0.374 (inactive). Further, the NADPH fluorescence slope in experiment [6] was -1.3e-05 (inactive). Moreover, the slope in experiment [7] was 0.00585 (inactive). Moreover, the outcome in experiment [8] was inactive.
With `CCCCOc1ccc(C)cc1CN(CCO)CCO`, the cell count in [1] turned out to be 552. In addition, the inhibition was -8% (inactive) in experiment [1], -87% (inactive) in experiment [2], 1.9e-07% (inactive) in [4] and -2.14% (inactive) in [9]. Also, in experiment [2], the nuclei count was determined as 111%. The values for the z-score in experiment [3] (setting [10]), in experiment [3] (setting [11]) and in experiment [3] (setting [12]) were -1.69, -0.122 and -1.5, respectively. Moreover, the fluorescence slope in experiment [5] is -0.506 (inactive). The NADPH fluorescence slope in [6] is -1.2e-05 (inactive). Further, in experiment [7], the slope is 0.0065 (inactive). The call in experiment [8] was inactive.
